Calls of active or inactive are those of the source. No cut-off for these calls is given here.
What was measured:
Aminopeptidase N = target: T1, Aminopeptidase N (Sus scrofa, UniProt P15145); test: Inhibition of pig kidney microsomes aminopeptidase N
T1 sequence (P15145 whole entry): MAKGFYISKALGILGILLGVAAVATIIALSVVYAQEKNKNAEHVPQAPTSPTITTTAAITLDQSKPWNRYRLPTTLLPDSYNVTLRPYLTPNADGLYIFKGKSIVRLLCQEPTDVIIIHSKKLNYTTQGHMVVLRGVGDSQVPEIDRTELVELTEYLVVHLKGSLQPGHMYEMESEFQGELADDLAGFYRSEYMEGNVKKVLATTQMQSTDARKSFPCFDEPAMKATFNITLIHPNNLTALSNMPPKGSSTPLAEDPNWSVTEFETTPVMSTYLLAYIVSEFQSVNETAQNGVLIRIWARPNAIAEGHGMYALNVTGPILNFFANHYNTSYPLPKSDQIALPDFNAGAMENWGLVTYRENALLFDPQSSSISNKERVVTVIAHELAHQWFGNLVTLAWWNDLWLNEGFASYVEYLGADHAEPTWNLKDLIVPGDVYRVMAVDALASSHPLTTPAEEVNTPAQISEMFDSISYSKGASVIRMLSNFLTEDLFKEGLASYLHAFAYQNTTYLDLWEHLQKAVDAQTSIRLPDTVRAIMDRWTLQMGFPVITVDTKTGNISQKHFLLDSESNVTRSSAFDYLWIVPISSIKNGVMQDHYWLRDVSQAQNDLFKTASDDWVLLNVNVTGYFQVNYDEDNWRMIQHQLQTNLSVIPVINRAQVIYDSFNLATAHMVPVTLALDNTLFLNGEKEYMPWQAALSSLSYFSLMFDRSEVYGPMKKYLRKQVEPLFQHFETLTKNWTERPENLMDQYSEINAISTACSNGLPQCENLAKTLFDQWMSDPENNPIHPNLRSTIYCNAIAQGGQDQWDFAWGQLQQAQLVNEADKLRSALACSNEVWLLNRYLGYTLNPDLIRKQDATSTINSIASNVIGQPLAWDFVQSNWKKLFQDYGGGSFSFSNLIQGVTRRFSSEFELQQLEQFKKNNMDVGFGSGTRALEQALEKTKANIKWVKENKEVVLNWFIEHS

[1] = target: 72 kDa type IV collagenase (Homo sapiens, UniProt P08253); test: Inhibition of MMP2
How it was run: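 Gelatinase (MMP-2), substrate and inhibitor in 50 mmol/L sodium borate pH 8.5, 30 min at 37 °C; then 0.03% TNBS added, further 20 min incubation; absorbance read at 450 nm.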

What does the source list for `COc1ccc(-c2nnc(NC(=O)[C@@H](C)NC(=O)/C=C/c3ccc(O)cc3)s2)cc1`?
IC50 (Aminopeptidase N): 68.8 µM; Activity [1]: inactive

`C[C@@H](NC(=O)/C=C/c1ccccc1)C(=O)Nc1nnc(-c2ccc(Br)cc2)s1` was tested. Which IC50 (Aminopeptidase N) did it give?
The IC50 was 115 µM.

And the Activity [1]?
The Activity was “inactive”.

What does the source list for `C[C@@H](NC(=O)/C=C/c1ccccc1)C(=O)Nc1nnc(-c2ccc(F)cc2)s1`?
IC50 (Aminopeptidase N): 183 µM; Activity [1]: inactive

For `COc1ccc(-c2nnc(NC(=O)[C@@H](C)NC(=O)/C=C/c3ccccc3)s2)cc1`, which IC50 (Aminopeptidase N) is on record?
The IC50 was 31.4 µM.

And the Activity [1]?
Its Activity is “inactive”.

Which IC50 (Aminopeptidase N) does the source give for `COc1ccc(/C=C/C(=O)N[C@H](C)C(=O)Nc2nnc(-c3ccc(C)cc3)s2)cc1` here?
Its IC50 is 141 µM.

And the Activity [1]?
The Activity was “inactive”.

How did the IC50 (Aminopeptidase N) turn out when `C[C@@H](NC(=O)/C=C/c1ccc(O)cc1)C(=O)Nc1nnc(-c2ccc(F)cc2)s1` was run?
Its IC50 is 115 µM.

And the Activity [1]?
The Activity was “inactive”.

`COc1ccc(/C=C/C(=O)N[C@H](C)C(=O)Nc2nnc(-c3ccc(Cl)cc3)s2)cc1` was tested. Which IC50 (Aminopeptidase N) did it give?
Its IC50 is 135 µM.

And the Activity [1]?
The Activity was “inactive”.

Which IC50 (Aminopeptidase N) does the source give for `Cc1ccc(-c2nnc(NC(=O)[C@@H](C)NC(=O)/C=C/c3ccccc3)s2)cc1` here?
Its IC50 is 206 µM.

And the Activity [1]?
The Activity was “inactive”.

How did the IC50 (Aminopeptidase N) turn out when `COc1ccc(/C=C/C(=O)N[C@H](C)C(=O)Nc2nnc(-c3ccc(F)cc3)s2)cc1` was run?
Its IC50 is 90.7 µM.

What about the Activity [1] of the same compound?
Its Activity is “inactive”.

Which results are given for `COc1ccc(/C=C/C(=O)N[C@H](C)C(=O)Nc2nnc(-c3ccc(OC)cc3)s2)cc1`?
IC50 (Aminopeptidase N): 78.5 µM; Activity [1]: inactive

Which results are given for `C[C@@H](NC(=O)/C=C/c1ccc(O)cc1)C(=O)Nc1nnc(-c2ccc(Cl)cc2)s1`?
IC50 (Aminopeptidase N): 105 µM; Activity [1]: inactive

For `C[C@@H](NC(=O)/C=C/c1ccc(O)cc1)C(=O)Nc1nnc(-c2ccc(Br)cc2)s1`, which IC50 (Aminopeptidase N) is on record?
The IC50 was 35.3 µM.

What about the Activity [1] of the same compound?
Its Activity is “inactive”.

For `C[C@@H](NC(=O)/C=C/c1ccccc1)C(=O)Nc1nnc(-c2ccccc2)s1`, which IC50 (Aminopeptidase N) is on record?
The IC50 was 216 µM.

And the Activity [1]?
Its Activity is “inactive”.

With `Cc1ccc(-c2nnc(NC(=O)[C@@H](C)NC(=O)/C=C/c3ccc(O)cc3)s2)cc1` as the compound, how does the IC50 (Aminopeptidase N) read?
Its IC50 is 127 µM.

What about the Activity [1] of the same compound?
Its Activity is “inactive”.

Which results are given for `COc1ccc(/C=C/C(=O)N[C@H](C)C(=O)Nc2nnc(-c3ccc(Br)cc3)s2)cc1`?
IC50 (Aminopeptidase N): 108 µM; Activity [1]: inactive

How did the IC50 (Aminopeptidase N) turn out when `COc1ccc(/C=C/C(=O)N[C@H](C)C(=O)Nc2nnc(-c3ccccc3)s2)cc1` was run?
The IC50 was 131 µM.

What about the Activity [1] of the same compound?
The Activity was “inactive”.

How did the IC50 (Aminopeptidase N) turn out when `C[C@@H](NC(=O)/C=C/c1ccc(O)cc1)C(=O)Nc1nnc(-c2ccc([N+](=O)[O-])cc2)s1` was run?
Its IC50 is 54.1 µM.

And the Activity [1]?
Its Activity is “inactive”.

With `C[C@@H](NC(=O)/C=C/c1ccccc1)C(=O)Nc1nnc(-c2ccc(Cl)cc2)s1` as the compound, how does the IC50 (Aminopeptidase N) read?
Its IC50 is 153 µM.

And the Activity [1]?
Its Activity is “inactive”.

With `CC(C)C[C@H](NC(=O)[C@@H](O)[C@H](N)Cc1ccccc1)C(=O)O` [UBENIMEX] as the compound, how does the IC50 [1] read?
The IC50 was 9.5 µM.

With `C[C@@H](NC(=O)/C=C/c1ccc(O)cc1)C(=O)Nc1nnc(-c2ccccc2)s1` as the compound, how does the IC50 (Aminopeptidase N) read?
The IC50 was 124 µM.

What about the Activity [1] of the same compound?
The Activity was “inactive”.

How did the IC50 (Aminopeptidase N) turn out when `C[C@@H](NC(=O)/C=C/c1ccccc1)C(=O)Nc1nnc(-c2ccc([N+](=O)[O-])cc2)s1` was run?
The IC50 was 84.7 µM.

What about the Activity [1] of the same compound?
Its Activity is “inactive”.

Which IC50 (Aminopeptidase N) does the source give for `COc1ccc(/C=C/C(=O)N[C@H](C)C(=O)Nc2nnc(-c3ccc([N+](=O)[O-])cc3)s2)cc1` here?
The IC50 was 44.6 µM.

What about the IC50 [1] of the same compound?
Its IC50 is 297 µM.
